Test results: ChEMBL document CHEMBL4513216, “Probing the Open Global Health Chemical Diversity Library for Multistage-Active Starting Points for Next-Generation Antimalarials” (ACS Infect Dis, 2020)

Assay: Toxicity liver stage against HepG2, at 10uM
Format: cell-based
Design: test concentration 10 uM, cell line HepG2-A16-CD81EGFP
Conditions: human, HepG2-A16-CD81EGFP cells; read-out: INHIBITION
How it was run: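 Uninfected HepG2-A16-CD81EGFP cells, 3 × 10^3 per well, 1536-well, plated on prespotted compound at 10 μM final, parasite-free screening media added to match infected plates; puromycin 10 μM positive, DMSO 0.5% negative; run in parallel with 48 h PbLuc assay at 37 °C, 5% CO2; viability by CellTiter-Glo luminescence, normalized to controls.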

SMILES	cytotoxicity at 10 µM
CCC1(CC)Cc2ccccc2-c2nc(NCCCO)[nH]c(=O)c21	10.2%
Cc1nn(C2CCCC2)c2c1C(c1ccc3c(c1)OCO3)SCC(=O)N2 (stereo not given)	-1.52%
CC(C)c1nc2cc(NC(=O)c3n[nH]c4c3CCC4)ccc2n1C	-5.37%
O=C([C@@H]1CCO[C@@H]2CCN(CC3CC3)C[C@H]21)N1CCCCO1	6.59%
Cc1nc(-c2ccc(Cl)cc2)n(CC(=O)NC(C)C)c(=O)c1CCO	-8.88%
CCn1ncc2c1C(COC)CN(Cc1ccsc1)C2 (stereo not given)	-7.47%
Nc1nnnn1NCc1cccc(Cl)c1Cl	11.5%
CCn1cc(NS(=O)(=O)c2ccc(Br)s2)c(C(N)=O)n1	2.3%
CCc1noc(C2CCCCN2C(=O)c2nnc3ccccc3n2)n1 (stereo not given)	0.795%
CCN1CCN(S(=O)(=O)c2cc(Cl)c(Cl)cc2C)CC1	2.28%
c1cnc(N2CCCC(c3csc(Nc4cnccn4)n3)C2)nc1 (stereo not given)	8.33%
C[C@]1(O)CN(Cc2ncc[nH]2)CC[C@@H]1Oc1cccc(F)c1	-6.8%
COc1ccc(NCC2(O)CCNCC2)cc1OC	6.2%
Cc1cc(C(=O)N(C)S(C)(=O)=O)ccc1F	-38.4%
Cc1cc(C(=O)N(C)S(=O)(=O)C(C)C)ccc1F	-54.3%
CCc1ccc2c(c1)C(CCNC(=O)c1sccc1C)C(=O)N2 (stereo not given)	-52.3%
NC(=O)N1CCCCCC1C1CCN(c2nccc(C(F)(F)F)n2)CC1 (stereo not given)	4.82%
C1=C(CNC2CCc3ncnn3C2)COc2ccccc21 (stereo not given)	-2.28%
CN(C)S(=O)(=O)N(Cc1cscn1)c1ccccc1	-3.91%
CCc1nnc(C(C)N2CCN(CCC(C)(C)C)CC2)o1 (stereo not given)	6.61%
O=C(C1CCCN(c2nc3ccccc3cc2CO)C1)N1CCCC1 (stereo not given)	-47.5%
CCCn1nc2c(cc1=O)CN(Cc1nc(-c3ccoc3)no1)CC2	8.64%
Cc1ccc(C2CN(C(=O)NCc3nnc4ccccn34)CCO2)o1 (stereo not given)	5.62%
Cc1nn(C)c(C)c1C(=O)NC(C)CC(=O)c1cccs1 (stereo not given)	-5.08%
CCN1CCN(C2CCN(C(C(N)=O)c3ccccc3)CC2)C1=O (stereo not given)	-10.3%
O=C(CN1CCCC1c1nc(Cc2ccc(F)cc2)no1)NC1CC1 (stereo not given)	20.6%
Cn1cccc1C(=O)NC(C)(C(N)=O)c1cccc(C(F)(F)F)c1 (stereo not given)	3.61%
CCOC(=O)NCCC(=O)NCc1ccc(Oc2ccc(F)cc2)nc1	-18.9%

SMILES	cytotoxicity at 10 µM
Cc1cn2c(n1)CCC(NS(=O)(=O)c1cc(C)sc1C)C2 (stereo not given)	2.74%
O=C(NC1CCN(c2cccc(OC(F)(F)F)c2)C1=O)C1CC1 (stereo not given)	19.2%
O=C(NCCC1=CCCCC1)NC1CCCc2c1cnn2CCO (stereo not given)	-6.95%
O=C(NCc1ccccc1CN1CCOCC1)c1ccc(Br)cc1F	12.3%
CC(C#N)CSc1ccccc1NCC(=O)NC(=O)NC(C)(C)C (stereo not given)	11.7%
CC(C)(C)c1ccc(C2(C(=O)NCCS(C)(=O)=O)CC2)cc1	2.91%
CCC(Nc1cccc(Oc2ccccn2)c1)C(N)=O (stereo not given)	9.55%
CC(NC(=O)c1cccc[n+]1[O-])c1ccc2c(c1)CCC(=O)N2 (stereo not given)	45.2%
FC(F)(F)Cn1cc(NCc2cscn2)cn1	-8.51%
CCOC1CCN(C(=O)c2csc(S(N)(=O)=O)c2)CC1	-11.4%
CCOc1cccc(CCNC(=O)Cc2ccn[nH]2)n1	-27.2%
Cc1cccc(COc2ccc(NC(=O)C(C)NC(N)=O)c(C)c2)c1 (stereo not given)	-28%
CCc1nnc(CN(C)CC2CCCCC2)o1	0.897%
CS(=O)(=O)c1cccc(OCC(=O)N2CCCC2c2ccc[nH]2)c1 (stereo not given)	3.92%
CCN(CC)S(=O)(=O)N(Cc1ccccn1)Cc1ccccc1C	16.9%
O=C(NCc1ncc(-c2ccccc2)o1)NC1CCC(O)CC1 (stereo not given)	-41.8%
CN(CCC#N)C(=O)Cn1nnnc1C(C)(C)C	-46.3%
c1csc(C(CNCc2cccc3c2OCO3)N2CCOCC2)c1 (stereo not given)	-44.4%
CN(Cc1nnc(-c2ccco2)o1)C(C(N)=O)c1cccc(F)c1 (stereo not given)	16.7%
Cc1csc(C2(NCc3nc(-c4ccco4)no3)CCCC2)n1	3.18%
Cc1c(C(C)NC(=O)Nc2ccccc2F)cnn1C (stereo not given)	-45.2%
CC(C)c1noc(CS(=O)(=O)CC(=O)NCCOc2ccccc2)n1	-10%
CCc1noc(CN(C)Cc2ccc(N3CCCCC3)cc2)n1	-5.88%
Cc1noc(C)c1CN1C[C@@H]2COC[C@H](C(=O)N3CCCO3)[C@@H]2C1	-66.6%
Cn1cccc1C(=O)NCc1cn2c(n1)CN(C(=O)c1ccsc1)CC2	-112%
CN1C(=O)CC(c2cnn(C)c2)C12CCN(C(=O)c1cscn1)CC2 (stereo not given)	-76.6%
Cc1[nH]c2ccccc2c1-c1ccnc(NCCN2CCCCC2)n1	-1.36%
